ChEMBL document CHEMBL1914450, “1,7-Naphthyridine 1-oxides as novel potent and selective inhibitors of p38 mitogen activated protein kinase” (J Med Chem, 2011)
≈ marks a conversion by molar mass, not a printed value.

What was measured:
[1] = Cmax in Wistar rat at 10 mg/kg, po by UPLC-MS/MS analysis; type: ADME, organism-based; design: dose 10 mg/kg, route oral; settings: in vivo
Summary of the method: (§1)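 Male Wistar rats received 1 mg/kg iv or 10 mg/kg po. Blood was drawn from the retro-orbital plexus at set time points and centrifuged (3000 rpm, 10 min, 4 °C). Plasma was stored at −20 °C and prepared by protein precipitation for analysis. Oral exposure was measured over 0–6 h. Values are mean ± SD, n = 2.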

[2] = Tmax in Wistar rat at 10 mg/kg, po by UPLC-MS/MS analysis; type: ADME, organism-based; design: dose 10 mg/kg, route oral; settings: in vivo
Summary of the method: (§2)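 Wistar rats dosed 1 mg/kg iv or 10 mg/kg po. Blood drawn from the retro-orbital plexus at set time points. Plasma separated by centrifugation (3000 rpm, 10 min, 4 °C) and stored at −20 °C until analysis. Values are mean of n = 2.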

[3] = (§3) AUC (0 to 6 hrs) in Wistar rat at 10 mg/kg, po by UPLC-MS/MS analysis; type: ADME, organism-based, Plasma; design: time < 6 hr, dose 10 mg/kg, route oral; settings: Wistar, plasma; summary of the method: as §1
[4] = Half life in Wistar rat at 1 mg/kg, iv by UPLC-MS/MS analysis; type: ADME, organism-based; design: dose 1 mg/kg, route intravenous; settings: in vivo; summary of the method: as §1
[5] = Clearance in Wistar rat at 1 mg/kg, iv by UPLC-MS/MS analysis; type: ADME, organism-based; design: dose 1 mg/kg, route intravenous; settings: in vivo; summary of the method: as §1
[6] = Volume of distribution at steady state in Wistar rat at 1 mg/kg, iv by UPLC-MS/MS analysis; type: ADME, organism-based; design: dose 1 mg/kg, route intravenous; settings: in vivo, read-out: Vdss; summary of the method: as §2
[7] = (§4) Bioavailability in Wistar rat at 10 mg/kg, po and at 1 mg/kg, iv measured up to 6 hrs; type: ADME, organism-based; settings: Wistar, in vivo; summary of the method: as §1
[8] = Metabolic stability in rat liver microsomes assessed as metabolic rate at 5 uM after 30 mins by UPLC-MS/MS analysis; type: ADME, Microsome; settings: read-out: Activity
Summary of the method: (§5)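 Test compound at 5 μM incubated 30 min at 37 °C with liver microsomes (1 mg/mL protein), with and without NADPH. Parent compound quantified by UPLC-MS/MS. Metabolic rate taken from parent peak area with NADPH versus without.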

[9] = Metabolic stability in human liver microsomes assessed as metabolic rate at 5 uM after 30 mins by UPLC-MS/MS analysis; type: ADME, Microsome; settings: read-out: Activity; summary of the method: as §5
[10] = Solubility of the compound at pH 7.4; type: physicochemical; settings: buffer
[11] = Solubility of the compound at pH 1.0; type: physicochemical; settings: buffer
[12] = test system: Rattus norvegicus; experiment: as §3; type: ADME, organism-based, Plasma; design: time < 6 hr, dose 10 mg/kg, route oral; settings: in vivo, 6 h; summary of the method: as §1
[13] = test system: Rattus norvegicus; experiment: as §4; type: ADME, organism-based; settings: in vivo, 6 h; summary of the method: as §1

For [O-][n+]1ccc2c(-c3ccc(F)cc3F)cc(C3CCNCC3)nc2c1-c1c(Cl)cccc1Cl, which Cmax [1] is on record?
Its Cmax is 200 nM.

What about the Tmax [2] of the same compound?
The Tmax was 0.3 h.

What about the AUC(0-t) at 6 h [3] of the same compound?
The AUC(0-t) at 6 h was 0.48 µM·h.

What about the half-life [4] of the same compound?
The half-life was 2.3 h.

What about the clearance [5] of the same compound?
Its clearance is 102 mL/min/kg.

And the Vd [6]?
Its Vd is 13.7 L/kg.

And the bioavailability [7]?
The bioavailability was 16%.

For [O-][n+]1ccc2c(-c3ccc(F)cc3F)cc(NC3CCNCC3)nc2c1-c1c(F)cccc1F, which Cmax [1] is on record?
Its Cmax is 90 nM.

What about the Tmax [2] of the same compound?
The Tmax was 0.3 h.

And the AUC(0-t) at 6 h [3]?
The AUC(0-t) at 6 h was 0.05 µM·h.

What about the half-life [4] of the same compound?
Its half-life is 4.6 h.

What about the clearance [5] of the same compound?
The clearance was 59 mL/min/kg.

And the Vd [6]?
The Vd was 10.3 L/kg.

What about the bioavailability [7] of the same compound?
The bioavailability was less than 10%.

Which results are given for Cc1ccccc1-c1c2nccc(-c3ccc(F)cc3F)c2cc[n+]1[O-]?
metabolised at 0.5 h, 5 µM [8]: 9%; metabolised at 0.5 h, 5 µM [9]: < 5%; solubility [10]: 27 µg/mL (≈ 77.5 µM); solubility [11]: 41 µg/mL (≈ 118 µM); Cmax [1]: 5300 nM; Tmax [2]: 3.5 h; AUC [12]: 29.5 µM·h; half-life [4]: 7.4 h; Vd [6]: 1.7 L/kg; F [13]: 38%
